Only some compounds are listed: those with a hit (about 2.2% of all), similar ones and a draw of the others.
T cruzi inh: inhibitors of intracellular T. cruzi growth, primary screen, luminescence, NIH3T3 host cells; inhibition, % (concentration not given with the values); T. cruzi beta-gal in NIH3T3, 90 h; AID 1885, 2009; hit rate 1.4% among 300,000;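 active means mean inhibition across valid replicates above about 55%, limit read from the data; inconclusive means mean below that limit but half or more replicates reach it; inactive means mean below it, under half of replicates reach it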;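 further: signal also drops with host cell toxicity which is not excluded here; 0% = plate median of DMSO wells and 100% = zero luminescence signal; higher percent means less beta-gal luminescence so fewer parasites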
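compound dosing = single 50 nL compound addition per well in DMSO | material = NIH/3T3 host cells with β-galactosidase reporter T. cruzi | input = 5,000 host fibroblasts per well | timing = ≥90 h infection period, 3 h prior cell attachment | read-out basis = percent inhibition of parasite-derived β-gal signal | detection = GalScreen β-gal luminescence, detergent lysis, 60 min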
HDAC3 inh: HDAC3 deacetylase inhibitors, primary screen, biochemical, fluorescence, cell-free homogeneous. recombinant HDAC3, fluorogenic peptide/trypsin coupled. AID 2718, 2010. hit rate 0.15% among 320,000. inhibition, % at 8.3 µM. Histone deacetylase 3 (Homo sapiens), O15379; in the data active means inhibition above about 26%, passing the limit was not always enough; inconclusive means no clear call, values can overlap the other calls
Target sequence (O15379 whole entry, looked up): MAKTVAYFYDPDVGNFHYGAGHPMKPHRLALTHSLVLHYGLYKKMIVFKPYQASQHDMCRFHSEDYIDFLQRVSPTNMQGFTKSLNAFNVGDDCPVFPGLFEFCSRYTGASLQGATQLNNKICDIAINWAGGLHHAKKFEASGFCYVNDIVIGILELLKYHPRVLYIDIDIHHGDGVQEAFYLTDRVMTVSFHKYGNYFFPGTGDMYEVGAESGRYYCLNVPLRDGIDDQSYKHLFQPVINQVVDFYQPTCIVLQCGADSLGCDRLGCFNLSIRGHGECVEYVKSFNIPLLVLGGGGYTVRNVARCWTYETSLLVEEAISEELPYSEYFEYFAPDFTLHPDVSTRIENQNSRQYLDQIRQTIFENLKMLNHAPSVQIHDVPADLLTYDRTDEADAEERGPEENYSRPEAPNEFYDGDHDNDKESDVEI
AI-2 QS modul: Vibrio harveyi AI-2 quorum sensing modulators, primary screen, JMH597 strain, luminescence/OD600 ratio | Vibrio harveyi JMH597 AI-2 luminescence/OD600 ratio, 9 h; stronger effect = lower value; strain lacks LuxN and CqsS sensors; 0 = neutral-control median | activity change, % at 7.5 µM | hit rate 0.4% among 300,000; in the data active means activity change below about -75%, passing the limit was not always enough; inconclusive means no clear call, values can overlap the other calls;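 further: luminescence divided by OD600 gain over 9 h not by final OD600 alone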
PolyA inh: polyadenylation inhibitors in yeast reporter cells, primary screen, luminescence, S. cerevisiae; activity score, % at 12 µM; hit rate 0.02% among 300,000; S. cerevisiae SKY197-pL101 polyadenylation reporter, beta-gal luminescence; efflux-impaired pdr1/pdr3 knockout yeast; score 100 = 6 SD above DMSO; AID 1875, 2009;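 active means lowest replicate activity score at least 50, where 100 means six control SD above control mean; inconclusive means lowest score under 50 but half or more replicates reach 50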;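 further: yeast exposed to compound for 9 h at 30 °C; higher score means more reporter readthrough which indicates perturbed polyadenylation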
Efflux pump mplx: inhibitors of Candida efflux pumps in yeast, primary screen, S. cerevisiae, Nile Red, multiplex. S. cerevisiae Candida pump triplex. inhibition, % at 10 µM. hit rate 0.44% among 330,000. AID 485275, 2010;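 active means plate passing quality check with inhibition over a set limit, or well fluorescence over plate mean plus 4 SD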;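 further: Nile Red retained in pooled yeast measured as flow cytometry median fluorescence; 0% = buffer negative control and 100% = Enniatin B positive control; higher means more Nile Red kept so more efflux inhibition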
JMH597 growth: Vibrio harveyi growth inhibition, confirmation, counter-screen for AI-2 quorum sensing project, JMH597 strain, OD600 absorbance | shares compounds with AI-2 QS modul | 9 h; lacks LuxN and CqsS sensors | growth inhibition, % at 7.5 µM | hit rate 1% among 750 | AID 2726, 2010;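 active means every replicate shows growth inhibition above 50%; inconclusive means at least half, but not all, replicates pass that cutoff; inactive means fewer than half of replicates pass it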
BB721 lum counter: luminescence inhibition in constitutive-on V. harveyi, confirmation, counter-screen for LuxS inhibitor project, strain BB721, luminescence readout; hit rate 95% among 750; Vibrio harveyi BB721 luminescence, 9 h; AID 2727, 2010; shares compounds with AI-2 QS modul; inhibition, % at 7.5 µM;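 active means inhibition above about 80% in every replicate, not just on average, limit read from the data; inconclusive means at least half of replicates past the limit, but not all; inactive means fewer than half of replicates past the limit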
BB721 growth rt: growth inhibition of V. harveyi BB721, confirmation, cytotoxicity control for AI-2 quorum sensing inhibitors, strain BB721, absorbance OD600 | shares compounds with AI-2 QS modul | Vibrio harveyi BB721 growth, 9 h | growth inhibition, % at 7.5 µM | hit rate 3% among 750;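 active means every replicate shows growth inhibition above 50%; inconclusive means at least half but not all replicates above 50% inhibition; inactive means under half of replicates above 50% inhibition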
AI-2 QS JMH597: Vibrio harveyi AI-2 signaling luminescence modulation – JMH597 strain, confirmation; shares compounds with AI-2 QS modul; Vibrio harveyi JMH597 AI-2 quorum sensing luminescence, 9 h; luxN and CqsS knockout, AI-2 only; inhibition, % at 7.5 µM; hit rate 97% among 750; AID 2736, 2010;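 active means every replicate shows more than 75% inhibition of signal versus neutral control wells; inconclusive means half to three quarters of replicates exceed 75% inhibition; inactive means fewer than half of replicates exceed 75% inhibition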
Starred values were filed as active, the others as inactive; ? = inconclusive; · = no result shown.

SMILES	T cruzi inh	HDAC3 inh	AI-2 QS modul	PolyA inh	Efflux pump mplx	JMH597 growth	BB721 lum counter	BB721 growth rt	AI-2 QS JMH597
Cn1cccc1/C=C1\SC(=S)N(NC(=O)c2ccccc2)C1=O	·	-6.6	·	·	0.1	·	·	·	·
CCn1c(SCc2ccccc2)nnc1-c1ccc(S(=O)(=O)N2CCCCC2)cc1	30.7	0.9	?	-9.3	0.2	42.1	88.8*	59.2	94.4*
Cc1ccc(Cn2ncn(-c3ccccc3)c2=O)cc1	5.8	0.1	?	-3.6	0.1	4.1	94.8*	26.1	96.6*
O=S1(=O)C=C(Oc2ccc3ccccc3c2)c2ccccc21	-7.8	-1.2	-83.2*	-2.9	0.1	9.2	94.8*	-17.4	96.0*
O=C1N=C(N2CCCC2)S/C1=C\C=C\c1ccccc1	4.5	-0.4	4.7	-4.5	0.1	·	·	·	·
COc1cccc(OCc2nc(-c3cccc([N+](=O)[O-])c3)no2)c1	24.9	1.1	-83.4*	-16.9	-0.2	13.6	86.3*	-20.6	93.0*
CCN1CCN(C(=O)c2ccc(Cl)c(S(=O)(=O)N3CCCCC3)c2)CC1	-1.5	2.4	6.3	-9.0	0.0	·	·	·	·
O=C(Cc1ccc(Br)cc1)Nc1ccc(S(=O)(=O)NCC2CCCO2)cc1 (configuration not stated)	2.9	7.4	-96.3*	3.0	-0.3	30.9	99.3*	-173.3	99.5*
O=C(NCc1ccc(F)cc1)Nc1cccc(Cl)c1	20.3	-2.1	-93.8*	-0.6	-0.4	16.7	98.4*	24.5	98.6*
CN(C)S(=O)(=O)c1ccc(NC(=O)CN2CCc3ccccc32)cc1	-15.3	-5.8	-91.9*	-3.8	0.2	-16.8	95.5*	-7.6	96.8*
C(=N\c1ncnc2sccc12)/NOCc1ccccc1	-9.2	-5.6	-94.7*	95.4*	-0.2	-10.7	97.7*	-24.1	98.3*
COc1ccc(Cc2nc(-c3ccc(Cl)cc3)no2)cc1	-3.5	-1.6	-88.4*	18.1	0.0	10.0	96.7*	-5.3	98.0*
O=c1[nH]c(C2CCN(S(=O)(=O)c3cccc([N+](=O)[O-])c3)CC2)nc2c1nnn2Cc1ccccc1	15.1	-0.1	23.2	-2.2	0.1	·	·	·	·
COCC(C)N=C1NN=C(c2c[nH]c3ccccc23)CS1 (configuration not stated)	-10.7	14.9	10.4	13.2	0.0	·	·	·	·
O=C(NCc1ccccc1F)Nc1ccc([N+](=O)[O-])cc1	-10.0	3.7	?	32.2	0.0	14.6	90.7*	24.3	92.6*
Clc1ccc(-c2nnc(CCc3ccccc3)o2)c(Cl)c1	-3.8	7.0	-90.3*	-8.4	0.1	18.9	97.2*	21.7	97.6*
N#Cc1nc(-c2ccc(Cl)cc2)oc1NCC1CCCO1 (configuration not stated)	-12.3	-169.5	9.7	-3.5	-0.1	·	·	·	·
COc1ccc(/C=C/C(=O)Oc2cc(O)cc(O)c2)cc1	-12.1	4.4	-94.8*	3.4	0.1	-8.3	98.2*	-19.9	98.7*
COc1ccc(COC(=O)Oc2ccc(CNC(C)=O)cc2OC)c([N+](=O)[O-])c1	-0.3	1.6	-4.1	-4.7	-0.1	·	·	·	·
Cc1nn(C)c(Cl)c1C(=O)NCC(=O)NCc1ccccc1	-7.6	0.7	·	24.4	-0.1	·	·	·	·
CCOc1ccc(S(=O)(=O)NCCC(=O)OCC(=O)N2CC(=O)Nc3ccccc32)cc1	-26.4	4.3	8.2	11.3	-0.1	·	·	·	·
O=C(COc1ccccc1F)c1ccc(O)cc1O	-0.8	9.5	17.1	-4.2	0.1	·	·	·	·
CCN(CC(=O)Nc1ccc(NC(C)=O)cc1)C(=O)CCCN1C(=O)c2ccccc2C1=O	-4.5	4.0	2.5	9.0	-0.1	·	·	·	·
Cc1cccc(Nc2nc(OCC#N)nc(N(C)C)n2)c1	-14.7	-1.0	14.2	-14.1	-0.1	·	·	·	·
O=C(c1cc(COc2c(F)cccc2F)on1)N1CCc2ccccc2C1	1.7	0.3	?	-4.9	-0.2	4.3	87.1*	8.2	90.7*
SMILES	T cruzi inh	HDAC3 inh	AI-2 QS modul	PolyA inh	Efflux pump mplx	JMH597 growth	BB721 lum counter	BB721 growth rt	AI-2 QS JMH597
CC(C)(C)c1ccc(/C=N/NC(=O)C2CCCC2)cc1	·	14.6	-83.2*	·	-0.1	31.5	96.2*	?	97.1*
OCCC1CN(Cc2ccon2)CCN1CCc1ccccc1 (configuration not stated)	-9.2	1.3	12.2	19.2	-0.1	·	·	·	·
Cc1ccnn1CCC(=O)N1CCCC(CCC(=O)NCc2ccccc2F)C1 (configuration not stated)	4.8	4.0	14.4	-0.7	-0.1	·	·	·	·
CCn1c(CNC(=O)c2ccc(F)cc2)cc2ccccc21	?	2.9	10.3	16.9	-0.1	·	·	·	·
Cc1cc(SCC(=O)N(C)CC(=O)Nc2ccc(F)cc2)nc2ccccc12	2.8	2.0	20.8	-8.3	0.0	·	·	·	·
O=C(CSc1ccccc1)Nc1ccc(S(=O)(=O)NCC2CCCO2)cc1 (configuration not stated)	9.5	-0.6	-96.9*	2.6	0.0	22.1	99.7*	-44.8	99.8*
CC(=O)c1cccc(OCc2cc(C(=O)N(C)Cc3cnccn3)no2)c1	-5.7	-2.7	?	-10.4	0.0	21.0	92.4*	15.1	94.5*
O=C(c1cnn2c(-c3ccccc3)cc(-c3ccccc3)nc12)N1CCN(Cc2ccccc2)CC1	53.7	-1.8	-10.6	0.9	0.0	·	·	·	·
COC(=O)[C@H](CC(C)C)N(Cc1ccccc1)S(=O)(=O)N(Cc1ccc(OC)cc1)[C@@H](CC(C)C)C(=O)OC	·	18.6	·	·	-0.1	·	·	·	·
CCN(CC)C(=S)SCC(=O)c1ccc(Br)cc1	6.0	·	21.2	-43.4	0.2	·	·	·	·
c1ccc(-c2ccc(-c3cnc4n3CCCCC4)cc2)cc1	11.7	-13.9	-85.7*	-13.0	-0.1	-5.1	84.1*	-21.8	90.0*
CCc1cccc(C)c1NC(=S)NCc1cccn1C	-7.5	0.2	16.5	-15.7	0.0	·	·	·	·
O=C(NCc1ccc(Cl)cc1)c1cc2ccccn2n1	-11.2	5.7	-84.0*	-3.4	0.1	36.1	92.3*	25.4	95.2*

Screening data as filed in PubChem.
